Data set [1] can be described thus: Clearance in rat liver microsomes at 1 uM measured after 2 to 60 mins in presence of NADP by LC-MS/MS analysis. It counts as ADME, Microsome.
The nature of data set [2]: Oral bioavailability in Wistar rat at 0.6 to 1 mg/kg by LC-MS/MS analysis. Type of data set: ADME, organism-based. To be noted: in vivo.
Data set [3] in a line: Inhibition of PI3K/AKT/mTOR signaling pathway in human MCF7 cells assessed as reduction in AKT phosphorylation at Ser473 residues measured after 30 mins by HTRF assay. To be noted: MCF7, 0.5 h.
Data set [4] addresses Serine-protein kinase ATM (Homo sapiens, UniProt Q13315). Briefly: Inhibition of N-terminally FLAG-tagged recombinant full-length ATM (unknown origin) expressed in […] cells using biotin-PEG2-SVEPPLSQETFSD as substrate preincubated for 15 mins followed by substrate addition and measured after 90 mins by TR-FRET assay. The procedure, abridged:
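Full-length N-terminal FLAG ATM from HEK293-6E, anti-FLAG purified, typically 15 nM. Compound was pre-bound 15 min at 22 °C in HEPES pH 7.0 buffer with MgCl2, KCl, DTT, BSA and Igepal. The reaction ran with 10 μM ATP and 1 μM peptide (final) for 90 min at 22 °C and was stopped with EDTA, streptavidin-XL665 and Eu anti-phospho-p53(Ser15). […] 11 concentrations, 20 μM–0.07 nM, in duplicate.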
Background: In TR-FRET formats the signal depends on donor and acceptor labels being close together.

The target of data set [5] is Phosphatidylinositol 4,5-bisphosphate 3-kinase catalytic subunit beta isoform (Homo sapiens, UniProt P42338). Kind of data set: Inhibition of PI3Kbeta (unknown origin).
Chain of Phosphatidylinositol 4,5-bisphosphate 3-kinase catalytic subunit beta isoform (P42338 whole entry, canonical isoform): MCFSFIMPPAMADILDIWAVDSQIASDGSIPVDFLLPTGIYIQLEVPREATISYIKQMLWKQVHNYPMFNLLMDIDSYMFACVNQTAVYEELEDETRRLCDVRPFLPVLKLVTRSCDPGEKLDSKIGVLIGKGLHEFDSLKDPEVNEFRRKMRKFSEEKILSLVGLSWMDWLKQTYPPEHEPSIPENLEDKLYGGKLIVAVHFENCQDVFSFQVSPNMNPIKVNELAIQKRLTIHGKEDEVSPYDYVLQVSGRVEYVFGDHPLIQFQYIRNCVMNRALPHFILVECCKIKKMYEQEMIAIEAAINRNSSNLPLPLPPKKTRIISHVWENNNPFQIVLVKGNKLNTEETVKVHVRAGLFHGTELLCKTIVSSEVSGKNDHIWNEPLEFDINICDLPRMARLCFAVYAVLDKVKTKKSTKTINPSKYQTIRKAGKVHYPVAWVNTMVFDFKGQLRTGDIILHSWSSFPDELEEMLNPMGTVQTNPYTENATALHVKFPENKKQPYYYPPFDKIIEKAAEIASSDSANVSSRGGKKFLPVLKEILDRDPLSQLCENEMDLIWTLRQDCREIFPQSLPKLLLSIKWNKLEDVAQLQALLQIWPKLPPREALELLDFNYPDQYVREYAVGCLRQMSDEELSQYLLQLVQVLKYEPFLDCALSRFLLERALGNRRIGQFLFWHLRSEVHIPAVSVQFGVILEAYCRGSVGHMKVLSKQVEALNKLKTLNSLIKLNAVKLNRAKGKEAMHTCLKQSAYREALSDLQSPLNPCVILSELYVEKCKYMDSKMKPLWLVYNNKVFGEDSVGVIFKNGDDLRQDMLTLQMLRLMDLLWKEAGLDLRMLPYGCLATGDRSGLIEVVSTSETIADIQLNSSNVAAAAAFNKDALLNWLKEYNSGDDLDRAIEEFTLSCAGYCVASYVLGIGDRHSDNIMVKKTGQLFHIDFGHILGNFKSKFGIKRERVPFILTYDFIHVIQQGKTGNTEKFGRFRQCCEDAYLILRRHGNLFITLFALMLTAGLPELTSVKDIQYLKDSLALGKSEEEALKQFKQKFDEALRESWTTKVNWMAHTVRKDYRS
Data set [6] concerns the target T1, Cyclin-G-associated kinase (Homo sapiens, UniProt O14976).
T1 sequence (O14976 whole entry): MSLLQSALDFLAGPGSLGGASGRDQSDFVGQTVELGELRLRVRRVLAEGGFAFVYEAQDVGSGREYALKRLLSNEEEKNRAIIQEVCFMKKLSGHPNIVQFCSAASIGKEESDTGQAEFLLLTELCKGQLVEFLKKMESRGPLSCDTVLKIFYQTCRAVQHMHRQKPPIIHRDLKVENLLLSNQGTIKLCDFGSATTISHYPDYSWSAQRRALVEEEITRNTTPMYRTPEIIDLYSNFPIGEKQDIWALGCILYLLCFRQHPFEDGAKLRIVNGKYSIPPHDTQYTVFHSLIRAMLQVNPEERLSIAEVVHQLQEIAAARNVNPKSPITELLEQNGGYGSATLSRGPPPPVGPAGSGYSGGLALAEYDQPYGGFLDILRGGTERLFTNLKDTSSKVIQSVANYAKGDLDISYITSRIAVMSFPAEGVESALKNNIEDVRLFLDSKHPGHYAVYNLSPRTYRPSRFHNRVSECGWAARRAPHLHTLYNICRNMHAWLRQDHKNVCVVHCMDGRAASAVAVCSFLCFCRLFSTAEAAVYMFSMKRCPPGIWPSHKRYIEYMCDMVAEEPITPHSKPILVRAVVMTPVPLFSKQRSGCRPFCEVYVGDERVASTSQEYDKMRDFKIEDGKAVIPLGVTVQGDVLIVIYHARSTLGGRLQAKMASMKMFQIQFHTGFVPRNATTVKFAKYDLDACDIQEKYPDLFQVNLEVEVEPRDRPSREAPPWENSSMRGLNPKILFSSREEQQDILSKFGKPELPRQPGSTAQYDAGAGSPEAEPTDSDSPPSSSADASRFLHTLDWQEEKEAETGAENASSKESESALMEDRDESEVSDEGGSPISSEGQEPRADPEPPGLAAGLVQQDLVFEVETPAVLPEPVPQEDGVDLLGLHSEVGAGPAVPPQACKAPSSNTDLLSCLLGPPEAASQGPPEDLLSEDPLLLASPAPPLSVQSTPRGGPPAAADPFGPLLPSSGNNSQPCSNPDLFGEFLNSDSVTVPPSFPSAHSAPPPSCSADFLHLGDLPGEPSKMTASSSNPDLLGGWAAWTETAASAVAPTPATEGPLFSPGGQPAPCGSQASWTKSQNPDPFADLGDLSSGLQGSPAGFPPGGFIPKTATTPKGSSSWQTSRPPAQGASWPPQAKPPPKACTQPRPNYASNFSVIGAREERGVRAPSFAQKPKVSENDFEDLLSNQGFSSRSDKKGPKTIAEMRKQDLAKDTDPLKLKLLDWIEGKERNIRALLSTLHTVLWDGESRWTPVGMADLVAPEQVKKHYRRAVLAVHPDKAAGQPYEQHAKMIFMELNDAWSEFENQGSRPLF
Briefly: Binding affinity to wild-type human partial length GAK (G13 to Y338 residues) expressed in bacterial expression system by Kinomescan method.

Data set [7] can be described thus: Maximum oral bioavailability in mouse liver microsomes based well stirred liver model at 1 uM measured after 2 to 60 mins in presence of NADP by LC-MS/MS analysis. Type of data set: ADME, Microsome. To be noted: read-out: Fmax. In general terms: Liver microsomes are vesicles of endoplasmic reticulum, rich in cytochrome P450 enzymes.
A short description of data set [8]: Protein binding in human plasma assessed as unbound fraction at 3 uM measured after 7 hrs by LC-MS/MS analysis. Type of data set: ADME, cell-free.
The nature of data set [9]: Protein binding in rat plasma assessed as unbound fraction at 3 uM measured after 7 hrs by LC-MS/MS analysis. It counts as ADME, cell-free.
Data set [10] in a line: Volume of distribution at steady state in NMRI mouse at 0.3 to 0.5 mg/kg, iv administered as bolus dose by LC-MS/MS analysis. It counts as ADME, organism-based. To be noted: in vivo.
Data set [11] in a line: Volume of distribution at steady state in Beagle dog at 0.3 to 0.5 mg/kg, iv administered as bolus dose by LC-MS/MS analysis. Type of data set: ADME, organism-based, Canis lupus familiaris. To be noted: in vivo, read-out: Vdss.
The next data set deals with SU-DHL-8. Briefly: Antitumor activity against human SUDHL8 cells harboring ATM K1964E mutant xenografted in CB-17 mouse assessed as tumor growth at 50 mg/kg, po bid dosed every 3 days followed by 4 days interval relative to control. Type of data set: functional. The procedure, abridged:
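SU-DHL-8 (ATM K1964E) GCB-DLBCL cell line-derived xenograft in female C.B-17 SCID mice, n = 9/group. Oral dosing at 50 mg/kg b.i.d. on an intermittent schedule of 3 days on/4 days off. Treatment-to-control (T/C) ratio versus vehicle.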
In general terms: A xenograft is tissue or cells of one species grown in another, often human tumour cells in immunodeficient mice.

The target in data set [12] is Serine/threonine-protein kinase ATR (Homo sapiens, UniProt Q13535). Kind of data set: In vivo inhibition of ATR in human SUDHL8 cells harboring ATM K1964E mutant xenografted CB-17 mouse assessed as change in pH2AX level at 50 mg/kg, po bid dosed every 3 days followed by 4 days interval. It counts as functional, organism-based.
Chain of Serine/threonine-protein kinase ATR (Q13535 whole entry, looked up): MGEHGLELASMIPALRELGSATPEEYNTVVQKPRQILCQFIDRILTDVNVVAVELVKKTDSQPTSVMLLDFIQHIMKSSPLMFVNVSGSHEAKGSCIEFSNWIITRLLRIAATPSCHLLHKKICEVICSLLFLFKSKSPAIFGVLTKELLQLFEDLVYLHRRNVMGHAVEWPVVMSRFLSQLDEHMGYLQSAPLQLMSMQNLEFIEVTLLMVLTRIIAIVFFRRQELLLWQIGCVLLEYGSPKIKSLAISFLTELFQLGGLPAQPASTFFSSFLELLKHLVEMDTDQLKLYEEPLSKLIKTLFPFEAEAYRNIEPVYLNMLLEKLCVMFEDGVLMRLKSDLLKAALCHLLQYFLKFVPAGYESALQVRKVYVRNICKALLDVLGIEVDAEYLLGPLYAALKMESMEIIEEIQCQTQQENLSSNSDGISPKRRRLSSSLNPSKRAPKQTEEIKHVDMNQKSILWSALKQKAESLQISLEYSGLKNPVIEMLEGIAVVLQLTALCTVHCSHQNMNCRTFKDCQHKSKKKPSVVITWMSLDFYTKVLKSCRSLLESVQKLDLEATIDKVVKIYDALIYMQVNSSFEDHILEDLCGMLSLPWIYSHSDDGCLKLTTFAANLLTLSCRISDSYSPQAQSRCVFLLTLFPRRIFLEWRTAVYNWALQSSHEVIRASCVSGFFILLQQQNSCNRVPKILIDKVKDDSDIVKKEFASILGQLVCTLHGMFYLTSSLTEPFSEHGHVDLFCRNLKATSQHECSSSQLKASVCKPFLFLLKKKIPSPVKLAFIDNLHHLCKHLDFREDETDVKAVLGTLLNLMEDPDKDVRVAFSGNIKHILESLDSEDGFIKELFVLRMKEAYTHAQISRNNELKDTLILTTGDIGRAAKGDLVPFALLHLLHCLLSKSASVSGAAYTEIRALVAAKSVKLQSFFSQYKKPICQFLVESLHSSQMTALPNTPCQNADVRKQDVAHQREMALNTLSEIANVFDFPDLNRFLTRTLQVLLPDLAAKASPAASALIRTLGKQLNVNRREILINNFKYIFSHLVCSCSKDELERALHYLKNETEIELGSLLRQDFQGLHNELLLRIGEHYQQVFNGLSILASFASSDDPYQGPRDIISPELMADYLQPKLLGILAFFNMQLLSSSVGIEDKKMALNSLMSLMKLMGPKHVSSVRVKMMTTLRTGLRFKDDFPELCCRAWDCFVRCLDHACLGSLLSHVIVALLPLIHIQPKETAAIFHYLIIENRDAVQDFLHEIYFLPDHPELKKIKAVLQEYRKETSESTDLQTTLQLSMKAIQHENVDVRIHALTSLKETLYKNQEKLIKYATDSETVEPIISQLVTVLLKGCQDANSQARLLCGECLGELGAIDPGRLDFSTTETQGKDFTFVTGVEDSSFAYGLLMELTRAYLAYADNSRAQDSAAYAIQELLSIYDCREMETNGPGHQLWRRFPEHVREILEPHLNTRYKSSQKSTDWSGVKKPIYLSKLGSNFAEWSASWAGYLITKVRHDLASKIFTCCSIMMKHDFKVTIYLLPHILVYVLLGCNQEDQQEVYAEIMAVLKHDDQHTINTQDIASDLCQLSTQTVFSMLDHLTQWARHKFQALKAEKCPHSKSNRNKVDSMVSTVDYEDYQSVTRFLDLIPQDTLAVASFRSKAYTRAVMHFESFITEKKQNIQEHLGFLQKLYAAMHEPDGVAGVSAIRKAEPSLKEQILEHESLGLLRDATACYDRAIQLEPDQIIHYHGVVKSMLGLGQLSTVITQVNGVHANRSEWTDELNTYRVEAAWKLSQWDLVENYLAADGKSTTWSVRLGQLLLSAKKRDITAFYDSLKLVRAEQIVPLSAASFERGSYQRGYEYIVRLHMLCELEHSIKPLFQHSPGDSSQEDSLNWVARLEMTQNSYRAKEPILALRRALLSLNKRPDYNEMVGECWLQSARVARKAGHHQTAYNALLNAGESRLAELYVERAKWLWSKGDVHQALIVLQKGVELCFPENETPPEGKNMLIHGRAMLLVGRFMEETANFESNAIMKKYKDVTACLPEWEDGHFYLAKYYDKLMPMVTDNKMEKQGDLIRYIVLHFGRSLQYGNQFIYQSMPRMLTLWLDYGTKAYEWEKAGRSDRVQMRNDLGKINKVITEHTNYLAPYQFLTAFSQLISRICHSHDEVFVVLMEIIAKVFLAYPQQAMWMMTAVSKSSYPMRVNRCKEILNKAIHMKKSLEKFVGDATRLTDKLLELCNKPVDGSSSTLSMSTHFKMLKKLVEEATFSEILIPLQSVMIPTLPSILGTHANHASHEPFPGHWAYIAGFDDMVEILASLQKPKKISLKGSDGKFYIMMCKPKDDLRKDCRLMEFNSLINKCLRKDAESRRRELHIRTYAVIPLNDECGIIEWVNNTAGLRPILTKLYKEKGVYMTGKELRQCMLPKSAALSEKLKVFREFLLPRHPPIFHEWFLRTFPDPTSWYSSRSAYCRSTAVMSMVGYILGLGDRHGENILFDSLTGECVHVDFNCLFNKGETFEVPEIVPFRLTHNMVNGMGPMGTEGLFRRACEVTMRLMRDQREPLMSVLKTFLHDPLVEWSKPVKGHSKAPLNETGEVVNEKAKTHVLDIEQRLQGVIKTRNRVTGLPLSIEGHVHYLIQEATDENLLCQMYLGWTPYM
Data set [13] in a line: Antitumor activity against human CR5038 cells xenografted in NOD/SCID mouse assessed as tumor growth at 20 mg/kg, po qd dosed every 2 days followed by 5 days interval for 2 weeks and subsequent dosing at 10 mg/kg in presence of carboplatin relative to control. Type of data set: functional. The procedure, abridged: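 CR5038 human CRC PDX in NOD/SCID mice, n = 10/group. Oral dosing q.d. at 20 mg/kg, reduced to 10 mg/kg from day 14, 2 days on/5 days off. Combined with carboplatin 40 mg/kg i.p. once weekly (1 day on/6 days off). T/C ratio reported versus vehicle and the monotherapies; body weight was monitored.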

The nature of data set [14]: Toxicity in nude mouse xenografted with human SUM149 cells assessed as body weight loss at 20 mg/kg, po bid dosed every 3 days followed by 4 days interval in presence of olaparib relative to control. Type of data set: organism-based, SUM149PT. To be noted: in vivo.

SMILES strings stand for the structures. pIC50, pKd: −log10 of the molar value. Calls of active or inactive are those of the source. The calls are words filed in the database; no cut-off is given here.

Turning to `C[C@@H]1COCCN1c1cc(-c2ccnn2C)c2ccnc(-c3ccn[nH]3)c2n1` [ELIMUSERTIB], the CLH in [1] is 8.67 mL/min/kg. In data set [2], the bioavailability was found to be 87%. In addition, the pIC50 in [3] is 7.46; in data set [4] it was 5.85; in data set [5], 5.49. Besides, the pKd in [6] was 6.24. The Fh at 1 µM in data set [7] turned out to be 44%. Moreover, the unbound share (fraction unbound) at 7 h, 3 µM in data set [8] stood at 0.03; in [9], 0.17. Moreover, the Vdss in data set [10] came out at 8.8 L/kg. For the same compound, the Vd in [11] stood at 1 L/kg. Moreover, the T/C in the data set with SU-DHL-8 is given as -0.03; in [13], 0.34. Moreover, in [12], the inhibition result is “Active”. For the same compound, the Activity in data set [14] was less than 10%.

As usually defined, the bioavailability is dose-corrected exposure relative to a reference, in per cent. In general, pIC50 refers to the negative decadic logarithm of the IC50, by convention in mol/L. Broadly, the pKd is the negative decadic logarithm of the Kd, by convention in mol/L. Lower therefore signals a large Kd. Usually fraction unbound stands for free concentration divided by total concentration. As a reminder, the Vdss is the apparent volume that relates the amount in the body to the concentration in plasma or blood. A lower Vdss goes with little distribution into tissue.

The values above are taken from ChEMBL document CHEMBL4610117 (J Med Chem, 2020).
